Screening data from PubChem BioAssay.
KCNK3 inh: human KCNK3 channel inhibition, primary screen | O14649 | CHO-KCNK3 thallium flux, FluxOR fluorescence; active compounds read low | B-score at 10 µM | actives 0.84% (n = 340,000);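 active = B-score under library mean minus 4 SD, starting fluorescence ratio at most library mean plus 5 SD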;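 note: more negative B-score means stronger inhibition of thallium flux through KCNK3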
hERG protect: compounds protecting human hERG from proarrhythmic drug block. actives 0.51% (n = 310,000). CHO-hERG, FluxOR thallium flux, dofetilide IC70 present. activation (rescue from dofetilide block), less the hit threshold, % at 10 µM. Q12809. AID 1511;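 active = activation above the mean of controls blocked by dofetilide plus 5 SD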;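 note: thallium influx through hERG after potassium depolarization seen as dye fluorescence rise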
Target sequence (Q12809 whole entry, looked up): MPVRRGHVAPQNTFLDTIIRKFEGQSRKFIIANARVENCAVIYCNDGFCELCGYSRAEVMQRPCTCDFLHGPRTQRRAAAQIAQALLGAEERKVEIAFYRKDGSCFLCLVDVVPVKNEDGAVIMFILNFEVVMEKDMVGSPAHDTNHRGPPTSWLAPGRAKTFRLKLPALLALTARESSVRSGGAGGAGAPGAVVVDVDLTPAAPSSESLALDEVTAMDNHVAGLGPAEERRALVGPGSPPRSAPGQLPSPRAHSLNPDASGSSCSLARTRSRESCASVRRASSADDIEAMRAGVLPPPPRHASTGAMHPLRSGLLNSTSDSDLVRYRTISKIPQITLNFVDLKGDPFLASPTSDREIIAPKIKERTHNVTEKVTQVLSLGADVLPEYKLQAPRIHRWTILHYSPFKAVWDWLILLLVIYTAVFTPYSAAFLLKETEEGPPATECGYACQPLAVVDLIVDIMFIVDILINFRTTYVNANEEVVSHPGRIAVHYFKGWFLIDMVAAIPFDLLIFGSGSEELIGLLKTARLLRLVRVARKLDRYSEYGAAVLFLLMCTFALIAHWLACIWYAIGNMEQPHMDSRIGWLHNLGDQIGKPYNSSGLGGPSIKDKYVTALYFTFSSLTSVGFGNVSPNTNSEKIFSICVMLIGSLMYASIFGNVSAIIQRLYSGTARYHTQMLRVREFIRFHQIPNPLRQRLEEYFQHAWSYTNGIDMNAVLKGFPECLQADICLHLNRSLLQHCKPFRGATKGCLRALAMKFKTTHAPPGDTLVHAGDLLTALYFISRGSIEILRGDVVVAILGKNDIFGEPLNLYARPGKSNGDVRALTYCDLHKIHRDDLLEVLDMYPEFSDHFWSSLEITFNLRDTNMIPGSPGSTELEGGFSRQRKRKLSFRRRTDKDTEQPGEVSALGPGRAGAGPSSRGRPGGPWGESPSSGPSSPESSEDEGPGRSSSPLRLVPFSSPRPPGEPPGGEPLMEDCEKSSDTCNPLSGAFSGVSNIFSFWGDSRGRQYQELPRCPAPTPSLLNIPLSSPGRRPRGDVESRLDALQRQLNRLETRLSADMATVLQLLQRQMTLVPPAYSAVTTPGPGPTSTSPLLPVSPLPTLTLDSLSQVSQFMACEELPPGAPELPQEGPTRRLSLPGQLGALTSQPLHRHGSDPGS
KCNQ1 block: blocks the human KCNQ1 potassium channel; B-score at 10 µM; actives 1.3% (n = 310,000); CHO-K1 KCNQ1, FluxOR thallium flux fluorescence; active compounds read high; P51787;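 active = compounds whose thallium flux B-score, printed positive for inhibition, exceeds three library SD while starting fluorescence stays within three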;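 note: channel opened by potassium depolarization with thallium stimulus after 20 min compound exposure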
KCNK9 inh: inhibitors of human KCNK9 two-pore domain potassium channel; Q9NPC2; HEK293 KCNK9, FluxOR thallium flux fluorescence; active compounds read low; B-score at 10 µM; actives 1.2% (n = 310,000); AID 488922;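 active = ratio B-score over 3 SD below the library mean, with starting fluorescence within 5 SD of its mean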;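 note: negative B-score means less thallium flux so channel inhibition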
KCNQ1 act: potentiates or activates the human KCNQ1 potassium channel; CHO-K1 KCNQ1, thallium flux FluxOR fluorescence; active compounds read high; actives 0.35% (n = 310,000); B-score at 10 µM; P51787;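 active = fluorescence ratio B-score, a plate-corrected score, at least three library SD, with initial intensity B-score within 5 SD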
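Schedule – 37 °C overnight plating, 90-min dark dye load, 20-min compound pretreatment · System – stable KCNQ1 CHO-K1 line · Probe or stimulus – thallium- and potassium-containing depolarizing buffer · Measured by – kinetic FluxOR fluorescence, 10 s baseline plus 110 s post-stimulus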
Kir21 block: Kir2.1 (mouse) channel inhibition | P35561 | HEK293-Kir2.1, FluxOR thallium flux fluorescence; active compounds read low | B-score at 10 µM | actives 0.85% (n = 310,000);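 active = fluorescence ratio B-score at or below minus 3 SD of library scores, with starting-brightness B-score within 2 SD, cut at about -4.2 in these data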;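 note: channel flux triggered by added potassium and thallium sulfate stimulus; B-score of peak minus minimum fluorescence over baseline after thallium stimulus; more negative B-score means stronger Kir2.1 block with less thallium influx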
Starred values were filed as active, the others as inactive; i = inactive; · = no result shown. An excerpt weighted towards active compounds, which were near 3.8% of everything screened.

SMILES	KCNK3 inh	hERG protect	KCNQ1 block	KCNK9 inh	KCNQ1 act	Kir21 block
CCOc1cc(C(=O)N/N=C/c2cn(-c3ccccc3)nc2-c2cc3ccccc3o2)cc(OCC)c1OCC	i	·	·	·	·	·
O=C(CN1C(=O)c2ccc([N+](=O)[O-])cc2C1=O)NC1CCCCCC1	i	-12.6	i	i	i	0.13
COc1ccccc1NC(=O)c1ccc(CN(c2cc(Cl)ccc2C)S(=O)(=O)c2ccccc2)cc1	i	-4.1	i	i	i	0.47
COc1ccccc1NC(=O)CCNC(=O)c1ccc(C)cc1	i	-6.3	i	i	i	0.75
Cc1ccc(S(=O)(=O)N[C@H](C(=O)OCC(=O)NC(=O)C2CCCCC2)C(C)C)cc1	i	·	·	·	·	·
Cc1cc(Nc2ccc3c(c2)OCCO3)c2cc(Cl)ccc2n1	i	-19.2	i	i	i	-5.17*
CCN1C(=O)C(CC(=O)Nc2ccc(OC)cc2)N(CCc2ccc(OC)cc2)C1=S (stereo not given)	i	-26.2	6*	i	i	0
CCCn1cc(SCC(=O)NCc2ccco2)c2ccccc21	i	-7.2	i	i	i	-5.16*
CCOC(=O)/C(C#N)=C/c1c(N2CCN(c3cccc(Cl)c3)CC2)nc2c(C)cccn2c1=O	i	-11.4	6*	i	i	0.81
C(=C\c1ccccc1)/CSc1nnc(-c2ccccn2)n1Cc1ccco1	i	-16.6	i	i	i	-7.92*
C=C1c2ccccc2S(=O)(=O)N(Cc2ccccc2)C1COCc1ccccc1 (stereo not given)	i	-7.4	i	-6.88*	i	0.53
COc1ccc(C2=NNC(c3cc(Cl)cc4c3OCOC4)C2)c(O)c1 (stereo not given)	·	-11.9	i	i	i	0.05
C=CCNC(=S)N1CCN(Cc2ccc3c(c2)OCO3)CC1	i	0.8	i	i	i	-0.9
Cc1c(O)ccc2cc(S(=O)(=O)c3ccccc3)c(=O)oc12	i	-10.5	11*	i	i	-10.1
CCC1(c2ccc(OC)cc2)NC(=O)N(CC(=O)NC2CCCCC2C)C1=O (stereo not given)	i	·	·	·	·	·
Cc1ccc(C(=O)Sc2cccccc2=O)cc1	i	5.5*	i	i	15*	-2.49
N#CC1C=Cc2ccccc2N1C(=O)c1ccccc1 (stereo not given)	i	-3.6	i	-7.26*	i	-0.95
Cc1noc(C)c1CSc1ncnc2sc3c(c12)CCCCC3	i	35.1*	i	i	11*	-0.14
OCCCCNCc1ccc(OCc2ccc(Cl)cc2Cl)cc1	i	-16.9	i	i	i	-7.13*
COc1ccccc1N1CCN(C(=O)NCc2cccc(C(F)(F)F)c2)CC1	i	-8.6	i	i	i	-0.45
O=C(CSc1nc(-c2ccccc2)cs1)NCCCN1CCCC1=O	i	·	·	·	·	·
Cc1nn(C)cc1/C=C/C(=O)c1ccc(O)cc1	i	6.2*	i	i	i	0.35
COc1ccc([N+](=O)[O-])c(OC)c1C(=O)NC(=O)Nc1c(F)cc(F)cc1F	i	-5.2	i	i	i	-0.04
O=C(CN1CCCCCC1)Nc1nc2ccccc2s1	i	·	·	·	·	·
CCCCCCc1cc2cc(-c3nnc(-c4ccccc4OC)o3)c(=O)oc2cc1O	i	-8.3	8*	i	i	-3.1
SMILES	KCNK3 inh	hERG protect	KCNQ1 block	KCNK9 inh	KCNQ1 act	Kir21 block
Cc1onc(-c2ccccc2)c1CNS(=O)(=O)c1cccc(Br)c1	i	-9.2	i	i	i	-6.36*
O=C(Nc1nc(-c2cc3ccccc3oc2=O)cs1)c1ccco1	i	0.0	i	i	i	2.53
Cc1ccc(O)c(NC(=O)c2cccc(NC(=O)c3ccco3)c2)c1	-9.38*	-9.4	i	-6.89*	i	1.34
CCCC(=O)Nc1cccc(NC(=O)c2ccc(C)c([N+](=O)[O-])c2)c1	i	-13.8	i	i	i	-4.82*
CCN(CC)c1ccc(N=CN2CCOCC2)cc1	i	-1.6	i	i	i	0.61
Cc1ccc(N/C(N)=N/c2nc(C)cc(C)n2)cc1	i	-7.0	i	i	i	-0.02
Cc1cccc(CS(=O)(=O)c2ncc(Cl)c(C(=O)Nc3c(C)cccc3C)n2)c1	i	-17.9	i	-6.68*	i	-11.8*
CCc1cc(/C(Cc2ccccn2)=N\O)c(O)cc1O	i	-8.3	i	i	i	-5.6*
CCc1ccc(NC(=O)CSc2nccn(-c3ccc4c(c3)OCCO4)c2=O)cc1	i	-14.1	i	i	i	1.67
Cc1nn(-c2ccc(Cl)cc2)c(=O)c2ccccc12	i	-17.5	i	i	i	-0.66
CCCCCNC(=O)C(C#N)c1nc2ccccc2nc1N1CCCC1 (stereo not given)	i	-13.4	7*	i	i	-1.96
COC(=O)C(C(=O)OC)[C@@H]1C=C[C@H](C[N+](=O)[O-])N(C(C)=O)C1	i	·	·	·	·	·
CCOc1cc(/C=N/n2cnnc2)ccc1OS(=O)(=O)c1ccc(C)cc1	i	-14.5	i	i	i	-5.48*
CC(C)=CCc1cc2c(=O)c3c(O)c4c(cc3oc2c(O)c1O)OC(C)C4(C)C (stereo not given)	·	-25.3	6*	i	i	0.85
COc1ccc(C2CC(=O)Oc3c(C(CCN4CCCC(C)C4)c4ccc(N(C)C)cc4)c(OC)cc(OC)c32)cc1 (stereo not given)	i	-9.9	7*	i	i	0.53
O=C(NCCCl)Nc1ccccc1OCCOc1ccccc1NC(=O)NCCCl	i	-8.7	i	-6.96*	i	1.08
O=S(=O)(O)c1ccc(N=Nc2ccccc2)cc1	i	-1.8	i	i	i	2.02
COc1ccccc1CNC(=O)CCCC(=O)n1nc(C)c2ccccc21	i	-6.2	i	i	i	-0.01
CN(CCN(C)C(C)(C)C)C(=O)C(c1ccccc1)c1ccccc1	i	-6.3	i	i	i	0.93
O=[N+]([O-])c1cccc(COc2cccc(CN3CCCCC3)c2)c1	i	·	·	·	·	·
O=C(CSc1nc2ccccc2c(=O)n1-c1ccccc1)c1cccc([N+](=O)[O-])c1	i	-2.8	i	i	i	-0.76
O=C1CC(N2CCN(S(=O)(=O)c3ccc([N+](=O)[O-])cc3)CC2)C(=O)N1c1ccccc1F (stereo not given)	i	·	·	·	·	·
